ChEMBL document CHEMBL3132844, “Acyl protein thioesterase inhibitors as probes of dynamic S-palmitoylation” (Medchemcomm, 2014)

Legend:
[1] = Inhibition of Toxoplasma gondii ASH1
In short: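 The Toxoplasma gondii APT homologue TgASH1 was assayed by competitive ABPP. The inhibitor was preincubated, followed by activity-based probe labeling. Loss of probe labeling of TgASH1 was scored across inhibitor concentrations.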

[2] = target: T1, sn-1-specific diacylglycerol lipase ABHD11 (Homo sapiens, UniProt Q8NFV4); test: Inhibition of ABHD11 (unknown origin)
T1 sequence (Q8NFV4 whole entry): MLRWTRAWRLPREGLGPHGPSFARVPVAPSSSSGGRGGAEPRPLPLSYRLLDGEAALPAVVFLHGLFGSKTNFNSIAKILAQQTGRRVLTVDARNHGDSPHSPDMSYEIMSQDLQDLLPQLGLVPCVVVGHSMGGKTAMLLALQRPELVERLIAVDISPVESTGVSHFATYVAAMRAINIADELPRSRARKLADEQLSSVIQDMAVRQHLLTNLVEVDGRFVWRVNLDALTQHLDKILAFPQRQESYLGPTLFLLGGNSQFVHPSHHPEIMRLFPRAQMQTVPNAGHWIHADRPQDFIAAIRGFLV
In short: (§1)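 Potency and selectivity were measured by gel-based competitive ABPP. The enzyme source was preincubated with inhibitor, then labeled with a fluorophosphonate activity-based probe. Residual active-site labeling was visualized in-gel.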

[3] = target: T2, Acyl-protein thioesterase 1 (Homo sapiens, UniProt O75608); test: Inhibition of human APT1; in short: as §1
T2 sequence (O75608 whole entry): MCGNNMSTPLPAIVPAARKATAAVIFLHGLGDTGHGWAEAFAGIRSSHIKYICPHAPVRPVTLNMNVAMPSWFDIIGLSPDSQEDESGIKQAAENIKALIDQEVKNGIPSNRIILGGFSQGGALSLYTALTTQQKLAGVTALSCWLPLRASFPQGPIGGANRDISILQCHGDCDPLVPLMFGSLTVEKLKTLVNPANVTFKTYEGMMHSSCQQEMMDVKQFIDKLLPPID

[4] = target: T3, Acyl-protein thioesterase 2 (Homo sapiens, UniProt O95372); test: Inhibition of human APT2; in short: as §1
T3 sequence (O95372 whole entry): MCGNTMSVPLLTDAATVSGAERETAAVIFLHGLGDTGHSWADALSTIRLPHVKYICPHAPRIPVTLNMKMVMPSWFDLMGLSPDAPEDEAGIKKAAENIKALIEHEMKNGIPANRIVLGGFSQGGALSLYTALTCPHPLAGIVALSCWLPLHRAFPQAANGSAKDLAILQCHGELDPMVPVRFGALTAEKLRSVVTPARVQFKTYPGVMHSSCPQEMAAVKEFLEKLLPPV

[5] = target: T3, Acyl-protein thioesterase 2; test: Inhibition of APT2 (unknown origin)
[6] = target: T3, Acyl-protein thioesterase 2; test: Inhibition of APT2 (unknown origin) by FluPol-ABPP assay
In short: (§2)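 Fluorescence polarization competitive ABPP (FluoPol-ABPP) in high-throughput format. Recombinant human APT enzyme was preincubated with candidate inhibitor at 10 µM. FP-TAMRA was then added for a short, time-dependent reaction under non-equilibrium conditions. Read-out was the polarization signal of probe labeling of the active site.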

[7] = target: T2, Acyl-protein thioesterase 1; test: Inhibition of APT1 (unknown origin) by FluPol-ABPP assay; in short: as §2
[8] = target: T3, Acyl-protein thioesterase 2; test: Inhibition of APT2 (unknown origin) by enzyme kinetic assay
[9] = target: T2, Acyl-protein thioesterase 1; test: Inhibition of APT1 (unknown origin)

IC50 [2] [nM]	IC50 [3] [nM]	IC50 [4] [nM]	Structure (SMILES)	also measured
–	–	–	CCCOc1oc(=O)c2cc(N)ccc2c1Cl	IC50 [1]: 1320 nM
< 30	< 30	200	O=C(N1CCCCC1)n1ncc(C(O)(c2ccccc2)c2ccccc2)n1	–
–	–	–	CCCCCCCCCC[C@@H]1C(=O)O[C@H]1CCCCS(=O)(=O)CCCN(C)C	IC50 [5]: 19.6 nM
< 30	17	30	CC(C)(C)C1CCN(C(=O)n2ncc(C(O)(c3ccccc3)c3ccccc3)n2)CC1	–
< 30	> 10000	> 10000	CCC1CCCCN1C(=O)n1ncc(C(O)(c2ccccc2)c2ccccc2)n1 (stereo not drawn)	–
–	–	–	O=C(CN1CCN(C(=O)c2ccco2)CC1)Nc1cc(C(F)(F)F)ccc1Cl	Ki [6]: > 10000 nM
–	–	–	COc1ccc(N2CCN(C(=O)c3cc4c(s3)-c3ccccc3S(=O)(=O)C4)CC2)cc1	Ki [7]: > 10000 nM; Ki [6]: 230 nM
–	–	–	CN(C)CCOB(c1ccccc1)c1ccc(COCc2ccc(B(OCCN(C)C)c3ccccc3)cc2)cc1	Ki [8]: 730 nM
–	–	–	CCCCCCCCCC[C@@H]1C(=O)O[C@H]1CCc1ccc(OC)c(OC)c1 [PALMOSTATIN B]	IC50 [5]: 37.7 nM; Ki [5]: 34 nM; IC50 [9]: 5.4 nM
